Measurements as given in ChEMBL document CHEMBL3860103, “Antibacterial and Antibiofilm Activity of Cationic Small Molecules with Spatial Positioning of Hydrophobicity: An in Vitro and in Vivo Evaluation” (J Med Chem, 2016).
Active and inactive are the calls of the source. The calls are words filed in the database; no cut-off is given here.

Tests used:
Staphylococcus aureus [1] = assay: Induction of biofilm disruption in Staphylococcus aureus after 24 hrs by confocal laser-scanning microscopy; type: functional
In short: (§1)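 Biofilms grown on glass coverslips from ~10^5 CFU/mL: S. aureus in nutrient medium + 1% glucose + 1% NaCl, 24 h; E. coli in M9 + 0.5% glycerol + 0.02% casamino acid, 72 h; stationary, 37 °C. After PBS wash, treated 24 h at 37 °C with 32 µg/mL in the same medium; media-only control. Stained with SYTO 9 (5 µM), imaged by confocal microscopy.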

Escherichia coli [2] = assay: Induction of biofilm disruption in Escherichia coli after 24 hrs by confocal laser-scanning microscopy; type: functional; in short: as §1
Escherichia coli [3] = assay: Antibacterial activity against Escherichia coli incubated for 24 hrs; type: functional
In short: (§2)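 Broth microdilution: 6 h cultures diluted to ~10^5 CFU/mL in medium; compounds 2-fold serially diluted in water, mixed 1:3 with bacterial suspension. Incubated 24 h, 37 °C; OD600 read. MIC = concentration with OD similar to medium-only control. Triplicate wells, experiments repeated at least twice.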

[4] = Induction of hemolysis in human RBC incubated for 1 hr; type: cell-based, Erythrocyte; conditions: red blood cells
In short: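 Washed human RBCs from heparinized blood, 5 vol% in PBS, mixed 3:1 with serially diluted compounds; 1 h at 37 °C. Centrifuged; supernatant A540 read. Hemolysis % = (A−A0)/(Atotal−A0)×100, with water as 0% and 0.1 vol% Triton X-100 as full lysis.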

Staphylococcus aureus [5] = assay: Antibacterial activity against methicillin-resistant Staphylococcus aureus incubated for 24 hrs; type: functional
In short: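 MRSA (ATCC 33591) from a 6 h culture (~10^9 CFU/mL), diluted to ~10^5 CFU/mL in medium. Compounds in water, 2-fold serial dilutions, combined with the bacteria at 1:3 by volume and incubated 24 h at 37 °C. OD600 read. MIC is the lowest concentration whose OD matches the media-only control. Triplicate wells; experiments repeated at least twice.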

Staphylococcus aureus [6] = assay: Antibacterial activity against Staphylococcus aureus incubated for 24 hrs; type: functional; in short: as §2
[7] = Selectivity index, ratio of HC50 for induction of hemolysis in human RBC to MIC for Staphylococcus aureus
Escherichia coli [8] = assay: Induction of membrane permeabilization in Escherichia coli at 32 ug/ml after 0 to 20 mins by propidium iodide dye based assay; type: functional
In short: (§3)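 Membrane permeabilization of S. aureus or E. coli followed as increase in propidium iodide fluorescence after adding compounds at 32 µg/mL.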

Staphylococcus aureus [9] = assay: Induction of membrane depolarization in Staphylococcus aureus at 32 ug/ml after 0 to 20 mins by […] dye based assay; type: functional
In short: (§4)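 Membrane-potential dye DiSC3(5) taken up by S. aureus or E. coli; depolarization followed as rise in dye fluorescence after adding compounds at 32 µg/mL.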

Staphylococcus aureus [10] = assay: Induction of membrane permeabilization in Staphylococcus aureus at 32 ug/ml after 0 to 20 mins by propidium iodide dye based assay; type: functional; in short: as §3
[11] = Selectivity index, ratio of HC50 for induction of hemolysis in human RBC to MIC for Escherichia coli
Escherichia coli [12] = assay: Induction of membrane depolarization in Escherichia coli at 32 ug/ml after 0 to 20 mins by […] dye based assay; type: functional; in short: as §4
[13] = Toxicity in HEK293 cells assessed as induction of cell death at 64 ug/ml incubated for 24 hrs by calcein AM and propidium iodide dye based fluorescence microscopy; conditions: human, hek293, 24 h
In short: (§5)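 HEK 293 cells seeded ~10^4 cells/well, treated with compounds for 24 h (16, 32 or 64 µg/mL); 0.1% Triton X positive, untreated negative control. Stained with calcein AM (2 µM) and PI (4.5 µM) 15 min at 37 °C, 5% CO2; imaged by fluorescence microscopy, 20X objective.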

[14] = Toxicity in HEK293 cells assessed as cell density level at 16 ug/ml incubated for 24 hrs by calcein AM and propidium iodide dye based fluorescence microscopy; conditions: human, hek293, 24 h; in short: as §5
[15] = Toxicity in HEK293 cells assessed as partial induction of cell death at 32 ug/ml incubated for 24 hrs by calcein AM and propidium iodide dye based fluorescence microscopy; conditions: human, hek293, 24 h; in short: as §5

Molecule	MBEC (Staphylococcus aureus [1])	MBEC (Escherichia coli [2])	MIC (Escherichia coli [3])	HC50 at 1 h [4]	MIC (Staphylococcus aureus [5])	MIC (Staphylococcus aureus [6])	Selectivity Index [7]	Activity (Escherichia coli [8])	Activity (Staphylococcus aureus [9])	Activity (Staphylococcus aureus [10])	Selectivity Index [11]	Activity (Escherichia coli [12])	Activity [13]	Activity [14]	Activity [15]
N,N,N-trimethylhexadecan-1-aminium bromide	Active	Active	–	–	–	–	–	–	–	–	–	–	–	–	–
CCCCCCCCNC(=O)C[N+](C)(C)CC[N+](C)(C)CC(=O)NCCCCCCCC.[Br-].[Br-]	–	–	8 µg/mL	350 µg/mL	3.9 µg/mL	2 µg/mL	–	–	–	–	–	–	–	–	–
CCCCCCNC(=O)C[N+](C)(C)CCCCCCCCCC[N+](C)(C)CC(=O)NCCCCCC.[Br-].[Br-]	–	–	6 µg/mL	> 1000 µg/mL	4 µg/mL	4 µg/mL	310	Active	Active	Active	207	Active	–	–	–
CCCCCCNC(=O)C[N+](C)(C)CCCCCCCC[N+](C)(C)CC(=O)NCCCCCC.[Br-].[Br-]	–	–	31 µg/mL	> 1000 µg/mL	31 µg/mL	16 µg/mL	–	–	–	–	–	–	–	–	–
CCCCCCCCCCNC(=O)C[N+](C)(C)CC[N+](C)(C)CC(=O)NCCCCCCCCCC.[Br-].[Br-]	–	–	4 µg/mL	65 µg/mL	2 µg/mL	2 µg/mL	32	Active	Active	Active	16	Active	–	–	–
CCCCCCCCNC(=O)C[N+](C)(C)CCCCCCCCCCCC[N+](C)(C)CC(=O)NCCCCCCCC.[Br-].[Br-]	–	–	2 µg/mL	65 µg/mL	1 µg/mL	1 µg/mL	–	–	–	–	–	–	–	–	–
CCCCCCNC(=O)C[N+](C)(C)CCCCCC[N+](C)(C)CC(=O)NCCCCCC.[Br-].[Br-]	–	–	125 µg/mL	> 1000 µg/mL	125 µg/mL	62.5 µg/mL	–	–	–	–	–	–	–	–	–
CCCCCCCCNC(=O)C[N+](C)(C)CCCCCCCC[N+](C)(C)CC(=O)NCCCCCCCC.[Br-].[Br-]	–	–	2 µg/mL	212 µg/mL	2 µg/mL	1 µg/mL	182	Active	Active	Active	106	Active	Toxic	Toxic	Toxic
CCCCCCCCCCNC(=O)C[N+](C)(C)CCCCCCCCCC[N+](C)(C)CC(=O)NCCCCCCCCCC.[Br-].[Br-]	–	–	8 µg/mL	55 µg/mL	4 µg/mL	4 µg/mL	–	–	–	–	–	–	–	–	–
CCCCCCCCNC(=O)C[N+](C)(C)CCCCCCCCCC[N+](C)(C)CC(=O)NCCCCCCCC.[Br-].[Br-]	–	–	1 µg/mL	100 µg/mL	2 µg/mL	1 µg/mL	–	–	–	–	–	–	–	–	–
